Hits are enriched below; roughly 4.9% of the tested compounds scored in any of these assays.
STAT1 act: increases IFN-gamma driven STAT1 reporter signal. NIH 3T3 STAT1-luciferase reporter, luminescence; 100% = IFN-gamma alone, no compound. activation (% of control), % at 5.5 µM. 200,000 tested, 2.6% active;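 active = activation above the screen-wide mean activation plus 3 SD, cut at about 130% in these data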;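 note: raw ratio to IFN-gamma control signal so 100% means no change and 0% no light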
APP 5'UTR act: activates APP 5'UTR luciferase reporter; SH-SY5Y APP 5'UTR luciferase reporter, luminescence; zero percent = DMSO vehicle wells; activation, % at 2 µM; 190,000 tested, 1% active;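 active = activation above a set limit, based on mean plus 3 SD of controls, cut at about 140% in these data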
NF-kB neuron act: raises NF-kB expression in human neuronal cells. NF-kB reporter expression; stronger effect = higher value. fold change at 12.5 µM. 190,000 tested, 1.6% active. AID 1239; in the data active = fold change above about 3.3
STAT1 inh: reduces IFN-gamma driven STAT1 reporter signal; NIH 3T3 STAT1-luciferase reporter, luminescence; inhibition, % at 5.5 µM; 200,000 tested, 0.35% active; AID 920;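 active = inhibition above a set limit, the mean inhibition across all tested compounds plus 3 SD, cut at about 34% in these data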;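 note: 0% = IFN-gamma with DMSO and 100% = IFN-gamma with 300 µM nifuroxazide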
STAT3 inh: reduces IL-6 driven STAT3 reporter signal. 190,000 tested, 0.89% active. U3A cells, IL-6 STAT3-luciferase reporter, luminescence; host cell line lacks STAT1. inhibition, % at 5.5 µM;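 active = inhibition above the mean inhibition across all screened compounds plus 3 SD, cut at about 44% in these data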;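 note: 0% = DMSO only wells and 100% = 100 µM nifuroxazide control wells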
STAT3 activator: increases IL-6 driven STAT3 reporter signal; U3A cells, IL-6 STAT3-luciferase reporter, luminescence; 100% = signal with IL-6 EC80 alone; activation (% of control), % at 5.6 µM; 190,000 tested, 0.91% active;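 active = activation above the screen-wide mean of compound activation plus 3 SD, cut at about 130% in these data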;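 note: 0% = background luminescence of wells with medium and substrate only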
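Detection: reporter luminescence signal / Assay system: STAT1-lacking human U3A cells, STAT3 luciferase reporter / Incubation: compound pre-incubation 1 h before IL-6, then 6 h stimulation at 37 °C / Control set: IL-6-only high control / Read-out: % activation relative to IL-6 control / Probe or stimulus: Interleukin-6, 33 ng/mL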
Starred values were filed as active, the others as inactive.

SMILES	STAT1 act	APP 5'UTR act	NF-kB neuron act	STAT1 inh	STAT3 inh	STAT3 activator
COc1cccc(-c2nnc(NC(=O)C(C)C)o2)c1	102	-1	1.2	-3	14	95
CN(C(=O)c1ccco1)c1nnc(C23CC4CC(CC(C4)C2)C3)s1	140*	15	2.3	-44	-34	133*
CNc1oc(-c2ccc(Cl)cc2)nc1C#N	132*	34	2.3	-35	11	92
COc1ccc(C(=O)NCc2ccc(-c3nc4ccccc4s3)cc2)cc1OC	121	52	1.7	-22	12	94
CN(CCCNC(=O)Cn1cccc1C(=O)c1ccccc1)C1CCCCC1	100	5	1.3	-1	12	100
CC1(C)N=C(N)N=C(N)N1c1ccc(F)cc1F	104	17	0.96	-4	3	102
CCOc1ccc(N2Cc3ncccc3C2=O)cc1	140*	83	1.9	-42	30	76
CCOC(=O)c1cnc(SCC(=O)c2ccc(C)cc2)nc1N	103	12	1.3	-1	0	103
CCOC(=O)c1ccc(NC(=O)N2CCc3ccccc32)cc1	125	205*	7.9*	-27	10	94
C=CCCCCCCCCC(=O)NN	103	1	1.4	-3	4	105
Cc1cccc(/C=C/C(=O)c2ccc(N3CCOCC3)cc2)c1	105	-1	0.9	-6	12	91
c1ccc2c(c1)nc(NC1CCCCC1)c1nncn12	113	-8	0.68	-14	-37	136*
Cc1ccccc1C(C(=O)NC1CCCC1)N(C(=O)CNC(=O)c1ccco1)c1cccnc1 (stereo not drawn)	116	8	1.1	-19	8	98
Cn1ccc(C(=O)OCC(=O)Nc2cccc3ccccc23)n1	99	14	0.89	-1	5	98
CCCCOc1ccc(C(=O)NCCc2cccs2)cc1	134*	53	2.5	-40	-7	110
O=C(COC(=O)c1ccc2ncsc2c1)Nc1ncc(Cl)cc1Cl	94	5	1.4	6	2	102
CCN(CC)C(=O)COc1ccc(-c2ccccc2)cc1	132*	33	2	-35	10	93
Cc1ccc(Nc2nnc(SCC(=O)NC3CCCc4ccccc43)s2)cc1 (stereo not drawn)	104	8	0.98	-5	-14	108
O=c1[nH]c2ccccc2cc1-c1noc(-c2cccnc2)n1	101	4	0.75	-1	10	98
CC(C)(C)NC(=O)COC(=O)c1ccc(Cl)c(S(N)(=O)=O)c1	106	2	1.3	-8	1	100
O=C(Nc1ccc2c(c1)oc1ccccc12)c1ccc(Br)o1	139*	55	1.6	-43	8	97
O=C(O)c1cccc(NC(=S)N/N=C/c2ccccc2OCc2ccc(Br)cc2)c1	109	-6	1.6	-11	9	94
Cc1nn(C)cc1/C=N/NC(=S)Nc1ccccc1	118	59	3.4*	-20	8	97
CCc1nc2cc3sc(CC)nc3cc2s1	148*	122	2.4	-54	14	97
COc1cccc(C(=O)/C=C/Nc2ccc(S(=O)(=O)Nc3ncccn3)cc2)c1	139*	-15	0.95	-44	1	100
SMILES	STAT1 act	APP 5'UTR act	NF-kB neuron act	STAT1 inh	STAT3 inh	STAT3 activator
S=C(c1ccc(-c2ccccc2Cl)o1)N1CCCCC1	141*	88	0.95	-45	1	98
Cc1ccc(-c2cc(N)n(Cc3ccc(Cl)cc3)n2)cc1	90	0	1.1	12	46*	67
c1ccc2nc(-c3nc4ccccc4[nH]3)ccc2c1	65	192*	4.2*	39*	83*	34
COc1ccccc1C(=O)O/N=C(\N)c1ccc(Cl)cc1	140*	70	5.4*	-44	-32	132
Cn1cc(S(=O)(=O)c2ccccc2)n(C)c1=O	100	4	1	-1	7	103
CC(=O)Oc1ccc2c(=O)c(-c3ccccc3)coc2c1	131*	69	2.5	-34	7	96
CCN(Cc1ccccc1)c1ccc(N=Nc2nn(C)c(C)c2[N+](=O)[O-])cc1	133*	27	1.4	-36	-8	102
Cc1ccc(C(=O)Nc2cccc(C(=O)O)c2)cc1	24	-35	5.3*	82*	98*	19

High-throughput results (PubChem)
